Laboratory results taken from ChEMBL document CHEMBL1151981, “Bioactive pyridine-N-oxide disulfides from Allium stipitatum” (J Nat Prod, 2009).
In brackets after ≈: the same amount, converted by molar mass. Activity calls are given as the source filed them. The rule behind the calls is not given here.

Legend:
[1] = tested on: Mycobacterium tuberculosis; experiment: Antibacterial activity against Mycobacterium bovis BCG at 0.01 to 5 ug/ml after 14 days by spot-culture growth inhibition assay; assay type: functional, organism-based; settings: variant bovis BCG
Summary of the method: (§1)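 Mid-exponential cultures (BCG rotated in 7H9/ADC/Tween 80; H37Rv standing in 7H9/OADC/Tween 80) diluted to 10³ cells/mL. 5 µL spotted onto 7H10 agar with 10% OADC containing compound at 0.01, 0.1, 0.5, 1 and 5 µg/mL. Incubated at 37 °C for 14 days. MIC taken as lowest concentration with no growth; no-compound well as growth control.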

[2] = tested on: Mycobacterium tuberculosis; experiment: Antibacterial activity against Mycobacterium bovis BCG after 14 days by spot-culture growth inhibition assay; assay type: functional; settings: variant bovis BCG, 336 h; summary of the method: as §1

Compound	Activity [1]	MIC [2]
CSSc1cccc[n+]1[O-]	Active	0.1 µg/mL (≈ 0.577 µM)
CSCSSc1cccc[n+]1[O-]	Active	0.1 µg/mL (≈ 0.456 µM)
